Calls of active or inactive are those of the source.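 Rule for the calls: active = compounds lowering cell ATP light, with fitted IC50 at most twice the top tested dose; inconclusive = flat curve losing 30 to 70% signal, or poor fit; inactive = the rest.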
system: not listed separately; assay: HeLa cell cytotoxicity, dose response, cytotoxicity control for pyoverdine/PvdQ inhibitor project, CellTiter-Glo luminescence, dry powder, set 3 (AID 623987); settings: HeLa viability, CellTiter-Glo ATP luminescence; at 120 µM (top of the series)
How it was run: (§1)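 Test system: HeLa cells; Amount: 2,500 cells/well; Buffer or medium: phenol red-free DMEM, 10% FBS; Compound dosing: 3-fold series, 10 mM stock top; Incubation: 24 h pre-growth at 37 °C, 48 h exposure; Signal: CellTiter-Glo luminescence measuring cellular ATP.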

Row | Structure (SMILES) | activity change, negative = toxicity
1 | N#CC(c1ccc(F)cc1)c1cccc(C(F)(F)F)n1 (stereo not given) | 5.55% (inactive)
2 | COCCNC(C#N)c1ccc(Cl)cc1 (stereo not given) | -1.45% (inactive)
3 | Clc1ccc(C(c2cccc(Cl)n2)c2nn[nH]n2)cc1 (stereo not given) | 1.4% (inactive)
4 | N#CC(c1ccc(Cl)cc1)c1cccc(Cl)n1 (stereo not given) | 3.78% (inactive)
5 | CN(C)CCCC(C#N)c1ccc(Cl)cc1 (stereo not given) | 6.74% (inactive)
6 | COCCC(C#N)c1ccc(F)cc1 (stereo not given) | 4.64% (inactive)
7 | N#CC(c1ccc(Cl)cc1)N1CCCC1 (stereo not given) | 24% (inactive)
8 | CCCCC(C#N)c1ccc(Cl)cc1 (stereo not given) | 7.6% (inactive)
9 | CCCCC(C#N)c1ccc(F)cn1 (stereo not given) | 1.98% (inactive)
10 | CCCCC(c1ccc(Cl)cc1)c1nn[nH]n1 (stereo not given) | 9.15% (inactive)
11 | N#Cc1cccc(C(C#N)c2ccc(F)cc2)n1 (stereo not given) | -2.4% (inactive)
12 | N#CC(c1ccc(Cl)cc1)c1cccc(C(F)(F)F)n1 (stereo not given) | 4.48% (inactive)
13 | CCCCC(C#N)c1ccc(Cl)cn1 (stereo not given) | 13.2% (inactive)
14 | CCCCC(C#N)c1ccc(F)cc1 (stereo not given) | -1.79% (inactive)
15 | COCCOCCC(C#N)c1ccc(F)cc1 (stereo not given) | 5.01% (inactive)
16 | N#CC(c1ccc(Cl)cc1)c1ccccn1 (stereo not given) | 0.002% (inactive)

system: HeLa viability, CellTiter-Glo ATP luminescence; assay: as above; settings: not given
How it was run: as §1

Row | Structure (SMILES) | IC50
17 | N#CC(c1ccc(Cl)cc1)c1ncccc1Cl (stereo not given) | > 240 µM (inactive)
18 | N#CC(c1ccc(C(F)(F)F)c(Cl)n1)c1ccccc1OC(F)(F)F (stereo not given) | > 240 µM (inactive)
19 | N#CC(c1ccc(F)cc1)c1cccc(Cl)n1 (stereo not given) | > 240 µM (inactive)
20 | CCCCC(C#N)c1ccccn1 (stereo not given) | > 240 µM (inactive)
21 | N#CC1c2ccc(Cl)cc2CCc2cccnc21 (stereo not given) | > 240 µM (inactive)
22 | COCCC(C#N)c1ccc(Cl)cc1 (stereo not given) | 94.2 µM
23 | N#CC(c1cccc(C(F)(F)F)n1)c1ccc(Cl)cc1F (stereo not given) | > 240 µM (inactive)
24 | CN(C)CCCC(C#N)c1ccc(F)cc1 (stereo not given) | > 240 µM (inactive)
25 | COCCOCCC(C#N)c1ccc(Cl)cc1 (stereo not given) | > 240 µM (inactive)
